{"source": "ChEMBL document CHEMBL3739255", "about": "“Novel Series of Dihydropyridinone P2X7 Receptor Antagonists” (J Med Chem, 2015)", "key": {"Rattus norvegicus [1]": {"species_on_record": "Rattus norvegicus", "test": "Inhibition of rat P2Y purinoceptor at 10 uM by radioligand binding assay", "method_in_brief": "(§1)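 Outsourced broad receptor-screening panel of 78 targets, each tested at a single 10 uM concentration; read-out is percent inhibition. Detailed conditions are given only in the Supporting Information.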"}, "[2]": {"molecular_target": "Prostacyclin receptor (Homo sapiens) (UniProt P43119)", "sequence (P43119 whole entry)": "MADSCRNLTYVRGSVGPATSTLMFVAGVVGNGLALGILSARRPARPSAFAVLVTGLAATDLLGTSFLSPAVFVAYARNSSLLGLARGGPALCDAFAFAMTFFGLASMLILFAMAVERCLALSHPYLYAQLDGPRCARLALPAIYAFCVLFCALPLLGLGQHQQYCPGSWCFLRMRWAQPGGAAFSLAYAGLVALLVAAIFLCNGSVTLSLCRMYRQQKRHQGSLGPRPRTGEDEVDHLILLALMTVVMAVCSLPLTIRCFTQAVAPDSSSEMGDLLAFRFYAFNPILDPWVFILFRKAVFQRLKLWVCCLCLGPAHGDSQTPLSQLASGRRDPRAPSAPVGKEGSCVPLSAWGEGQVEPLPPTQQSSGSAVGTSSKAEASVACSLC", "test": "Inhibition of human PGI2 receptor at 10 uM by radioligand binding assay", "method_in_brief": "as §1"}, "[3]": {"molecular_target": "Neurotensin receptor type 1 (Homo sapiens) (UniProt P30989)", "sequence (P30989 whole entry)": "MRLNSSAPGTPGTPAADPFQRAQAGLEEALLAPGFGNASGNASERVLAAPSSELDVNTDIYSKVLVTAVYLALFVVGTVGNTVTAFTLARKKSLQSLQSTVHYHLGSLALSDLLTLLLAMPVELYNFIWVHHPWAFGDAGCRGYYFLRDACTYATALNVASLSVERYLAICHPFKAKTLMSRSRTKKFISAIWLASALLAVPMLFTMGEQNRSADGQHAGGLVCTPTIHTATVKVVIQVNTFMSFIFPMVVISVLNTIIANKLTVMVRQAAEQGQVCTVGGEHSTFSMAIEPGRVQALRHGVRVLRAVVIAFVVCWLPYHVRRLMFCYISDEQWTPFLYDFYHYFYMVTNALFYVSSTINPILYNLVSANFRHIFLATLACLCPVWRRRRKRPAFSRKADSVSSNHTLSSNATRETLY", "test": "Inhibition of human neurotensin 1 receptor at 10 uM by radioligand binding assay", "method_in_brief": "as §1"}, "[4]": {"molecular_target": "D(1A) dopamine receptor (Homo sapiens) (UniProt P21728)", "test": "Inhibition of human dopamine D1 receptor at 10 uM", "method_in_brief": "as §1"}, "Rattus norvegicus [5]": {"species_on_record": "Rattus norvegicus", "test": "Inhibition of rat bombesin receptor at 10 uM", "method_in_brief": "(§2)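 Single-concentration screen at 10 uM in a commercial 78-receptor panel run by CEREP; results are given as % inhibition.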"}, "[6]": {"molecular_target": "Prostacyclin receptor (Homo sapiens) (UniProt P43119)", "test": "Inhibition of human prostanoid IP1 receptor at 10 uM", "type": "functional", "method_in_brief": "as §1"}, "[7]": {"molecular_target": "Muscarinic acetylcholine receptor M1 (Homo sapiens) (UniProt P11229)", "test": "Inhibition of human muscarinic M1 receptor at 10 uM", "method_in_brief": "as §1"}, "[8]": {"molecular_target": "5-hydroxytryptamine receptor 1A (Homo sapiens) (UniProt P08908)", "test": "Inhibition of human 5-HT1A receptor at 10 uM", "method_in_brief": "(§3)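 Commercial receptor scan across a 78-target panel, with percent inhibition measured at a test concentration of 10 uM.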"}, "[9]": {"molecular_target": "Vasopressin V1a receptor (Homo sapiens) (UniProt P37288)", "test": "Inhibition of human vasopressin V1a receptor at 10 uM by radioligand binding assay", "method_in_brief": "as §1"}, "[10]": {"molecular_target": "Pituitary adenylate cyclase-activating polypeptide type I receptor (Homo sapiens) (UniProt P41586)", "test": "Inhibition of human PAC1 at 10 uM by radioligand binding assay", "method_in_brief": "as §3"}, "[11]": {"molecular_target": "Beta-1 adrenergic receptor (Homo sapiens) (UniProt P08588)", "test": "Inhibition of human beta1-adrenoceptor at 10 uM by radioligand binding assay", "method_in_brief": "as §1"}, "[12]": {"test": "Binding affinity to Cytochrome P450 in rat liver microsomes at 10 uM incubated for 30 mins", "type": "ADME", "conditions": "0.5 h; call rule not given here", "method_in_brief": "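Covalent binding in rat and human liver microsomes, run both without and with NADPH.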"}, "[13]": {"molecular_target": "P2X2/P2X3 heterotrimeric receptor (Homo sapiens, UniProt P56373+Q9UBL9)", "test": "Inhibition of P2X2/3R (unknown origin)", "type": "protein-complex assay", "method_in_brief": "(§4)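 Selectivity at other P2X receptor subtypes, read as IC50 in a FLIPR Ca2+ flux assay.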"}, "P2X purinoceptor 3": {"molecular_target": "P2X purinoceptor 3 (Homo sapiens, UniProt P56373)", "sequence (P56373 whole entry)": "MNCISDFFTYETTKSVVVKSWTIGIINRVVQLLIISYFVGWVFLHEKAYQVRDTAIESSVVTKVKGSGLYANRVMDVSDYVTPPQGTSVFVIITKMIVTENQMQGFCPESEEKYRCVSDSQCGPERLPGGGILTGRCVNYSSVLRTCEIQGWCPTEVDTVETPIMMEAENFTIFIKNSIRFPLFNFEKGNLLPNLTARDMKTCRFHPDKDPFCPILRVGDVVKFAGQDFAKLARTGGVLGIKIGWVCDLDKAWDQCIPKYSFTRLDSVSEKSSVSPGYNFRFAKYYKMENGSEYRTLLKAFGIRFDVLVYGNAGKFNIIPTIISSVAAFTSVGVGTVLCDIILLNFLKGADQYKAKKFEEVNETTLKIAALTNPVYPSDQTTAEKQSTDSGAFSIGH", "test": "Inhibition of P2X3R (unknown origin)", "method_in_brief": "as §4"}, "Rattus norvegicus [14]": {"species_on_record": "Rattus norvegicus", "test": "Inhibition of rat central type benzodiazepine receptor at 10 uM by radioligand binding assay", "method_in_brief": "as §2"}, "[15]": {"molecular_target": "C-X-C chemokine receptor type 2 (Homo sapiens) (UniProt P25025)", "sequence (P25025 whole entry)": "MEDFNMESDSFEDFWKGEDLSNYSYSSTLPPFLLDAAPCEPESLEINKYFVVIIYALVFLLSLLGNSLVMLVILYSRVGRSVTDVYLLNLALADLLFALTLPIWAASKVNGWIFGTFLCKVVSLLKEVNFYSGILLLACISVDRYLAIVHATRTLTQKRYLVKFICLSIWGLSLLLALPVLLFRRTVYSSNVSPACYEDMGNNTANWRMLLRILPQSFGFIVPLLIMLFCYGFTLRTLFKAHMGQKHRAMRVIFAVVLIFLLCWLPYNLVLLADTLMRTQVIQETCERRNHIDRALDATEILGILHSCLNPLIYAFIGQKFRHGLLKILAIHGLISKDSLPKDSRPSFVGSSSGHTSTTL", "test": "Inhibition of human CXCR2 at 10 uM by radioligand binding assay", "method_in_brief": "as §3"}, "[16]": {"molecular_target": "Glutamate NMDA receptor (Rattus norvegicus) (UniProt P35439+Q00959+Q00960+Q00961+Q62645+Q8VHN2+Q9R1M7)", "test": "Inhibition of rat NMDA receptor PCP binding site at 10 uM", "type": "protein-complex assay", "method_in_brief": "as §1"}, "[17]": {"molecular_target": "Galanin receptor type 2 (Homo sapiens) (UniProt O43603)", "test": "Inhibition of human galanin receptor 2 at 10 uM by radioligand binding assay", "method_in_brief": "as §1"}, "[18]": {"molecular_target": "Adrenergic receptor alpha-2 (Rattus norvegicus) (UniProt P22086+P19328+P22909)", "test": "Inhibition of rat alpha2-adrenoceptor at 10 uM", "method_in_brief": "as §1"}, "[19]": {"test": "Metabolic stability in human plasma", "type": "ADME, cell-free", "conditions": "read-out: Stability (converted)", "method_in_brief": "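Compound incubated in human plasma for 4 h and monitored for degradation.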"}, "[20]": {"molecular_target": "Neuromedin-K receptor (Homo sapiens) (UniProt P29371)", "sequence (P29371 whole entry)": "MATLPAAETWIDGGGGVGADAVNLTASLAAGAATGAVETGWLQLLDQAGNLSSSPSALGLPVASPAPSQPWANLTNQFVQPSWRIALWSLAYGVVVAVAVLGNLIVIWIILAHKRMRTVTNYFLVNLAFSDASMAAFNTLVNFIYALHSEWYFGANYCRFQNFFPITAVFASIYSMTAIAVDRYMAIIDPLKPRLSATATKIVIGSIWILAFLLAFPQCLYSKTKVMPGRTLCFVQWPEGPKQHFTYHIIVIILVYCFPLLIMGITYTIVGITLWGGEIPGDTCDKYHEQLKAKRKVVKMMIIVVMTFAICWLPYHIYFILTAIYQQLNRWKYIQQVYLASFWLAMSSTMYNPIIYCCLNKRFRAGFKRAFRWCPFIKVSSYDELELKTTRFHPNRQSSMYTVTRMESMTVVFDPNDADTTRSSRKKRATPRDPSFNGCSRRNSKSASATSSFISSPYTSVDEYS", "test": "Inhibition of human NK3 receptor at 10 uM", "method_in_brief": "as §3"}, "[21]": {"molecular_target": "5-hydroxytryptamine receptor 2C (Homo sapiens) (UniProt P28335)", "sequence (P28335 whole entry)": "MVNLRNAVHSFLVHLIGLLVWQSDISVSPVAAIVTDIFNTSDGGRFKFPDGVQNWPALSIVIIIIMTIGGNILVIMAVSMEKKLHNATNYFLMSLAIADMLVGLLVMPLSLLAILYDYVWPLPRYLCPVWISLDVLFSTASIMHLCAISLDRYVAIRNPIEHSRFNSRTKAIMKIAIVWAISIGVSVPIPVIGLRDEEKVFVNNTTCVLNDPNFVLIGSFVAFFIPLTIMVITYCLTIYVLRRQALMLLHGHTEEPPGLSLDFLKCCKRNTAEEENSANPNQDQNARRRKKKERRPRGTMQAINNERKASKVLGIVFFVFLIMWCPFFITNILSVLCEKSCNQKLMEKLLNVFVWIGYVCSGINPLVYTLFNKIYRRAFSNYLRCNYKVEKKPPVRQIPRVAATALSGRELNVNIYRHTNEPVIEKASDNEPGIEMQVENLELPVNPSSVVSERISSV", "test": "Inhibition of human 5-HT2C receptor at 10 uM by radioligand binding assay", "method_in_brief": "as §3"}, "[22]": {"molecular_target": "Melatonin receptor type 1A (Homo sapiens) (UniProt P48039)", "test": "Inhibition of human melatonin receptor type 1A at 10 uM", "method_in_brief": "as §1"}, "[23]": {"molecular_target": "Small conductance calcium-activated potassium channel (Rattus norvegicus) (UniProt P70604+P70606+P70605)", "test": "Inhibition of rat small conductance calcium-activated potassium channel at 10 uM by radioligand binding assay", "type": "protein assay", "method_in_brief": "as §2"}, "[24]": {"molecular_target": "Adenosine receptor A2a (Homo sapiens) (UniProt P29274)", "test": "Inhibition of human adenosine A2A receptor at 10 uM by radioligand binding assay", "method_in_brief": "as §1"}, "[25]": {"molecular_target": "5-hydroxytryptamine receptor 2B (Homo sapiens) (UniProt P41595)", "test": "Inhibition of human 5-HT2B receptor at 10 uM by radioligand binding assay", "method_in_brief": "as §3"}, "[26]": {"molecular_target": "Endothelin-1 receptor (Homo sapiens) (UniProt P25101)", "sequence (P25101 whole entry)": "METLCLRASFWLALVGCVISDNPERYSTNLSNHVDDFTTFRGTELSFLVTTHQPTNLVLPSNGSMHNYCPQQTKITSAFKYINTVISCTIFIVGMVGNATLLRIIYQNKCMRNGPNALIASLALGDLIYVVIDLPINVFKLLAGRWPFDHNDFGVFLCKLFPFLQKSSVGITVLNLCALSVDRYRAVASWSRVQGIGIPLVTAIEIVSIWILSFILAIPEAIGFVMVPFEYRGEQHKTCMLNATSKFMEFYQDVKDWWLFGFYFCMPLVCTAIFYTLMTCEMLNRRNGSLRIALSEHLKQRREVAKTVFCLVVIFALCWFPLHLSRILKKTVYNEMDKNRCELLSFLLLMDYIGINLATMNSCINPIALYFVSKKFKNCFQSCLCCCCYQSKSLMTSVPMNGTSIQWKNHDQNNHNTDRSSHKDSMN", "test": "Inhibition of human ETA receptor at 10 uM by radioligand binding assay", "method_in_brief": "as §3"}, "[27]": {"molecular_target": "Beta-2 adrenergic receptor (Homo sapiens) (UniProt P07550)", "test": "Inhibition of human beta2-adrenoceptor at 10 uM by radioligand binding assay", "method_in_brief": "as §1"}, "[28]": {"molecular_target": "Somatostatin receptor (Mus musculus) (UniProt P30935+O08858+P30875+P30873+P49660)", "test": "Inhibition of mouse somatostatin receptor at 10 uM by radioligand binding assay", "type": "protein assay", "method_in_brief": "as §1"}, "[29]": {"molecular_target": "D(3) dopamine receptor (Homo sapiens) (UniProt P35462)", "sequence (P35462 whole entry)": "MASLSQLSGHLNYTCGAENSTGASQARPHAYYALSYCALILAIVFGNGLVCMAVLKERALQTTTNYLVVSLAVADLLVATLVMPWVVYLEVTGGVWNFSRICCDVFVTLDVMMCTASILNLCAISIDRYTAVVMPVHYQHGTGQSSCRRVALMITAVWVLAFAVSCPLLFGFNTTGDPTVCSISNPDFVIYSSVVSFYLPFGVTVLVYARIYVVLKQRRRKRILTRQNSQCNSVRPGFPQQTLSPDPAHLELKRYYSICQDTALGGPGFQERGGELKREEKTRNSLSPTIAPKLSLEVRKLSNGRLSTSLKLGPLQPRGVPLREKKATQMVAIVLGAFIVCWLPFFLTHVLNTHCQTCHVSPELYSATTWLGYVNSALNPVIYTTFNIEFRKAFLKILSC", "test": "Inhibition of human dopamine D3 receptor at 10 uM", "method_in_brief": "as §1"}, "[30]": {"molecular_target": "Galanin receptor type 1 (Homo sapiens) (UniProt P47211)", "test": "Inhibition of human galanin receptor 1 at 10 uM by radioligand binding assay", "method_in_brief": "as §1"}, "[31]": {"molecular_target": "Muscarinic acetylcholine receptor M4 (Homo sapiens) (UniProt P08173)", "test": "Inhibition of human muscarinic M4 receptor at 10 uM", "method_in_brief": "as §1"}, "[32]": {"molecular_target": "Sodium-dependent serotonin transporter (Homo sapiens) (UniProt P31645)", "sequence (P31645 whole entry, looked up)": "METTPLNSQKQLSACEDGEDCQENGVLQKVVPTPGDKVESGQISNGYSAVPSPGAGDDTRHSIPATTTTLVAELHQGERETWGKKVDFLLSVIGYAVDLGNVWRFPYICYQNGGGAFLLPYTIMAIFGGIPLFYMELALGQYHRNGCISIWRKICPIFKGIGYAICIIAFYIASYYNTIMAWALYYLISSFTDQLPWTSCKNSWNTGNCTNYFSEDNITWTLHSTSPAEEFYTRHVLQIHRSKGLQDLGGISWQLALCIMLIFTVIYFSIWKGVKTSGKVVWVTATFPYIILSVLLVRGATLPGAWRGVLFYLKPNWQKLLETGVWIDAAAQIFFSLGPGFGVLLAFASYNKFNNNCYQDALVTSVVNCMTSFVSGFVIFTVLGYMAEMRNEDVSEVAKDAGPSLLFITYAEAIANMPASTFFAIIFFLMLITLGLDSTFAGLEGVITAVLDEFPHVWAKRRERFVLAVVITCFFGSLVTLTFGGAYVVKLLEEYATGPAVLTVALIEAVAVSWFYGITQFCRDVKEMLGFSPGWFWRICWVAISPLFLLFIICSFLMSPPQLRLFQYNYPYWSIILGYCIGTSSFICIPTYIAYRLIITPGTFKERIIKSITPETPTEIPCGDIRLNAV", "test": "Inhibition of human 5-HT transporter at 10 uM", "method_in_brief": "as §3"}, "Liver microsome": {"test_system": "Liver microsome", "test": "Drug metabolism in human liver microsomes assessed as GSH adduct UV peak area at 20 uM preincubated for 5 mins followed by NADPH addition measured after 60 mins by LC/MS/MS analysis relative to total area of GSH adduct, other metabolites, parent compound", "type": "ADME", "conditions": "1 h, BLD = below limit of detection"}, "[33]": {"molecular_target": "5-hydroxytryptamine receptor 6 (Homo sapiens) (UniProt P50406)", "test": "Inhibition of human 5-HT6 receptor at 10 uM by radioligand binding assay", "method_in_brief": "as §3"}, "[34]": {"molecular_target": "Glucocorticoid receptor (Homo sapiens) (UniProt P04150)", "sequence (P04150 whole entry)": "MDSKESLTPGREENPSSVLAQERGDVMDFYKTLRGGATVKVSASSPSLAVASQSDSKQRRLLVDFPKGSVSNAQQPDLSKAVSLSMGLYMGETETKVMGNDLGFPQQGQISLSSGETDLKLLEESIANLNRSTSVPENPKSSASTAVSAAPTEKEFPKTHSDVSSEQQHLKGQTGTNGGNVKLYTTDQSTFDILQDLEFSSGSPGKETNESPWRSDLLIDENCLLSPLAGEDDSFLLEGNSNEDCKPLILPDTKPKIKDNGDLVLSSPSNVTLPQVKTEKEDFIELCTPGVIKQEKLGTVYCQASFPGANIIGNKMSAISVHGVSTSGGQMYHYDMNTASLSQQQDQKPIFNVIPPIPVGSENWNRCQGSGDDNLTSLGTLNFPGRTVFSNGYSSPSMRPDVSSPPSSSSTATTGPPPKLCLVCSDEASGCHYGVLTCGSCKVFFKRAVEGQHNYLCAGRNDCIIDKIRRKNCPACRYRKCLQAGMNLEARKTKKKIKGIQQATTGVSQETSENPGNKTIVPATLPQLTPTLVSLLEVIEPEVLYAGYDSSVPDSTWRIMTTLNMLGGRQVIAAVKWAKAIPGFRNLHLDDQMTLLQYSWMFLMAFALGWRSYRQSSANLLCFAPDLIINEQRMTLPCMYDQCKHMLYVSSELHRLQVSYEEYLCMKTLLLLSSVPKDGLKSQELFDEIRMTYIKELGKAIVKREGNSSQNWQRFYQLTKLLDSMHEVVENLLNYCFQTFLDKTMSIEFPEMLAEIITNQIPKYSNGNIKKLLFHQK", "test": "Inhibition of human glucocorticoid receptor at 10 uM by radioligand binding assay", "method_in_brief": "as §1"}, "[35]": {"molecular_target": "Type-2 angiotensin II receptor (Homo sapiens) (UniProt P50052)", "test": "Inhibition of human angiotensin 2 receptor 2 at 10 uM", "method_in_brief": "as §1"}, "P2X purinoceptor 1": {"molecular_target": "P2X purinoceptor 1 (Homo sapiens, UniProt P51575)", "test": "Inhibition of P2X1R (unknown origin)", "method_in_brief": "as §4"}, "[36]": {"molecular_target": "Tumor necrosis factor receptor superfamily member 1A (Homo sapiens) (UniProt P19438)", "test": "Inhibition of human TNFalpha receptor at 10 uM by radioligand binding assay", "method_in_brief": "as §1"}, "[37]": {"molecular_target": "Calcitonin gene-related peptide type 1 receptor (Homo sapiens) (UniProt Q16602)", "test": "Inhibition of human CGRP receptor at 10 uM by radioligand binding assay", "method_in_brief": "as §3"}}, "data": [{"smiles": "Cc1cc(Cl)c(OCCO)cc1NC(=O)C1=CNC(=O)C[C@H]1c1ccc(F)cc1", "values": [{"measurement": "inhibition", "setting": "Rattus norvegicus [1]", "value": "< 30", "unit": "%"}, {"measurement": "inhibition", "setting": "[2]", "value": "< 30", "unit": "%"}, {"measurement": "inhibition", "setting": "[3]", "value": "< 30", "unit": "%"}, {"measurement": "inhibition", "setting": "[4]", "value": "< 30", "unit": "%"}, {"measurement": "inhibition", "setting": "Rattus norvegicus [5]", "value": "< 30", "unit": "%"}, {"measurement": "inhibition", "setting": "[6]", "value": "< 30", "unit": "%"}, {"measurement": "inhibition", "setting": "[7]", "value": "< 30", "unit": "%"}, {"measurement": "inhibition", "setting": "[8]", "value": "< 30", "unit": "%"}, {"measurement": "inhibition", "setting": "[9]", "value": "< 30", "unit": "%"}, {"measurement": "inhibition", "setting": "[10]", "value": "< 30", "unit": "%"}, {"measurement": "inhibition", "setting": "[11]", "value": "< 30", "unit": "%"}, {"measurement": "PB", "setting": "[12]", "value": "Not Active"}, {"measurement": "IC50", "setting": "[13]", "value": "> 10", "unit": "µM"}, {"measurement": "IC50", "setting": "P2X purinoceptor 3", "value": "> 10", "unit": "µM"}, {"measurement": "inhibition", "setting": "Rattus norvegicus [14]", "value": "< 30", "unit": "%"}, {"measurement": "inhibition", "setting": "[15]", "value": "< 30", "unit": "%"}, {"measurement": "inhibition", "setting": "[16]", "value": "< 30", "unit": "%"}, {"measurement": "inhibition", "setting": "[17]", "value": "< 30", "unit": "%"}, {"measurement": "inhibition", "setting": "[18]", "value": "< 30", "unit": "%"}, {"measurement": "half-life", "setting": "[19]", "value": 4, "unit": "h"}, {"measurement": "inhibition", "setting": "[20]", "value": "< 30", "unit": "%"}, {"measurement": "inhibition", "setting": "[21]", "value": "< 30", "unit": "%"}, {"measurement": "inhibition", "setting": "[22]", "value": "< 30", "unit": "%"}, {"measurement": "inhibition", "setting": "[23]", "value": "< 30", "unit": "%"}, {"measurement": "inhibition", "setting": "[24]", "value": "< 30", "unit": "%"}, {"measurement": "inhibition", "setting": "[25]", "value": "< 30", "unit": "%"}, {"measurement": "inhibition", "setting": "[26]", "value": "< 30", "unit": "%"}, {"measurement": "inhibition", "setting": "[27]", "value": "< 30", "unit": "%"}, {"measurement": "inhibition", "setting": "[28]", "value": "< 30", "unit": "%"}, {"measurement": "inhibition", "setting": "[29]", "value": "< 30", "unit": "%"}, {"measurement": "inhibition", "setting": "[30]", "value": "< 30", "unit": "%"}, {"measurement": "inhibition", "setting": "[31]", "value": "< 30", "unit": "%"}, {"measurement": "inhibition", "setting": "[32]", "value": "< 30", "unit": "%"}, {"measurement": "Drug metabolism", "setting": "Liver microsome", "value": "BLD"}, {"measurement": "inhibition", "setting": "[33]", "value": "< 30", "unit": "%"}, {"measurement": "inhibition", "setting": "[34]", "value": "< 30", "unit": "%"}, {"measurement": "inhibition", "setting": "[35]", "value": "< 30", "unit": "%"}, {"measurement": "IC50", "setting": "P2X purinoceptor 1", "value": "> 10", "unit": "µM"}, {"measurement": "inhibition", "setting": "[36]", "value": "< 30", "unit": "%"}, {"measurement": "inhibition", "setting": "[37]", "value": "< 30", "unit": "%"}]}]}
